These results are taken from publication PMC7873610 (European Journal of Medicinal Chemistry, 2021).

In experiment [1] the test system is HeLa. The following applies: read-out: IC50 in HeLa cells, previously published value; cited from earlier work.
Experiment [2] has as its system chymotrypsin-like subunit. The following applies: cited from earlier work.
For experiment [3], the target named is β5 catalytic subunit (chymotrypsin-like activity) (Homo sapiens, UniProt P20618+P28074). Kind of experiment: Proteasome-Glo cell-based chymotrypsin-like. The following applies: CT-L; for fold increase in inhibitory activity than compounds with unsubstituted phenyl: vs 30, 29 and BSc2189.
In the next experiment the test system is THP-1. Briefly: MTS cytotoxicity assay, THP-1. The following applies: Homo sapiens, THP-1, 72 h, read-out: Cytotoxicity IC50 ± SEM, THP-1. It counts as cell-based. In outline:
(§1)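 RPMI8226, THP-1 and Ramos cells were grown in RPMI 1640 with 10% FBS at 37 °C and 5% CO2. Cells were seeded in 100 μL at 1∗104/well (RPMI8226) or 5∗104/well (THP-1, Ramos) and exposed to test compound for 72 h. MTS was then added for 3 h at 37 °C, and OD was read at 490 nm. Triplicate experiments, triplicate wells each; IC50 from curve fitting.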
A general note: Tetrazolium assays rely on reduction of a dye to a coloured formazan, in cell work by metabolically active cells.

The test system of the next experiment is SW480. Kind of experiment: MTS cytotoxicity assay, SW480. It counts as cell-based. The following applies: Homo sapiens, SW480, 72 h, read-out: Cytotoxicity IC50 ± SEM, SW480. The method, boiled down:
(§2)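 HeLa, MGC-803 and SW480 cells were maintained in DMEM with 10% FBS at 37 °C and 5% CO2. Each line was plated at 5∗10^3 cells/well in 100 μL and treated with test compound for 72 h. MTS solution was added and incubated 3 more h at 37 °C, then absorbance was measured at 490 nm. Assays were run in triplicate with triplicate wells; IC50 was obtained by curve fitting.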

The next experiment has as its system MGC-803. Kind of experiment: MTS cytotoxicity assay, MGC-803. The following applies: Homo sapiens, MGC-803, 72 h, read-out: Cytotoxicity IC50 ± SEM, MGC-803. It is filed as cell-based. In outline: as §2
In the next experiment the test system is RPMI8226. Kind of experiment: MTS cytotoxicity assay, RPMI8226. It is filed as cell-based. The following applies: Homo sapiens, RPMI-8226, 72 h, read-out: Cytotoxicity IC50 ± SEM, RPMI8226. In outline: as §1
In experiment [4] the test system is HeLa. Kind of experiment: MTS cytotoxicity assay, HeLa. It is filed as cell-based. The following applies: Homo sapiens, 72 h, read-out: Cytotoxicity IC50 ± SEM, Hela, MTS, 72 h. The method, boiled down: as §2
A further experiment relates to Ramos (RA 1). Kind of experiment: MTS cytotoxicity assay, Ramos. It counts as cell-based. The following applies: Homo sapiens, 72 h, read-out: Cytotoxicity IC50 ± SEM, Ramos (RA 1). In outline:
as §1

Like-named read-outs stand apart in the source and are kept apart here.

For `CC(C)C[C@H](NC(=O)OCc1ccccc1)C(=O)N[C@@H](CC(C)C)C(=O)N[C@@H](CC(C)C)C(=O)C(=O)Nc1ccccc1` [BSc2189], the IC50 (commonly the midpoint of a concentration-inhibition curve) in the experiment on HeLa [1] is 254 nM.
As to `Cc1ccc(NC(=O)C(=O)C(CC(C)C)NC(=O)C(CC(C)C)NC(=O)C(CC(C)C)NC(=O)OCc2ccccc2)c(C)c1` (stereo not drawn) [BSc4999], the “fold more potent than BSc2189” value in [2] is “about 2 fold”.
Take `CC(C)C[C@H](NC(=O)[C@H](Cc1ccccc1)NC(=O)[C@H](CC1CCCCC1)NC(=O)OCc1ccccc1)C(=O)C(=O)Nc1ccccc1` [Compound 31, ((2S)-3-cyclohexyl-1-(((2S)-1-((5-methyl-1,2-dioxo-1-(phenylamino)hexan-3-yl)amino)-1-oxo-3-phenylpropan-2-yl)amino)-1-oxopropan-2-yl)carbamic acid benzyl ester]: the “fold increase in potency relative to analog 28” value in [3] (vs 28 with Ala at P3) is 3 fold. Also, the “fold reduced activity compared with 30” value in [3] (vs 30 with Leu at P3) is roughly 3 fold.
`CC(=O)c1cccc(NC(=O)C(=O)[C@H](CC(C)C)NC(=O)[C@H](Cc2ccccc2)NC(=O)[C@H](CC(C)C)NC(=O)OCc2ccccc2)c1` [Compound 34, ((S)-1-(((S)-1-(((S)-1-((3-acetylphenyl)amino)-5-methyl-1,2-dioxohexan-3-yl)amino)-1-oxo-3-phenylpropan-2-yl)amino)-4-methyl-1-oxopentan-2-yl)carbamic acid benzyl ester]: the “fold increase in inhibitory activity than compounds with unsubstituted phenyl” value in [3] is on record as 1.5–4 fold.
Regarding `CC(=O)c1cccc(NC(=O)C(=O)[C@H](CC(C)C)NC(=O)[C@H](Cc2c[nH]c3ccccc23)NC(=O)[C@H](CC(C)C)NC(=O)OCc2ccccc2)c1` [Compound 35, ((S)-1-(((S)-1-(((S)-1-((3-acetylphenyl)amino)-5-methyl-1,2-dioxohexan-3-yl)amino)-3-(1H-indol-3-yl)-1-oxopropan-2-yl)amino)-4-methyl-1-oxopentan-2-yl)carbamic acid benzyl ester], the “fold increase in inhibitory activity than compounds with unsubstituted phenyl” value in [3] is recorded as 1.5–4 fold.
For `CC(C)C[C@H](NC(=O)OCc1ccccc1)C(=O)N[C@@H](Cc1c[nH]c2ccccc12)C(=O)N[C@@H](CC(C)C)C(=O)C(=O)Nc1cccc(S(C)(=O)=O)c1` [Compound 36, ((S)-1-(((S)-3-(1H-indol-3-yl)-1-(((S)-5-methyl-1-((3-(methylsulfonyl)phenyl)amino)-1,2-dioxohexan-3-yl)amino)-1-oxopropan-2-yl)amino)-4-methyl-1-oxopentan-2-yl)carbamic acid benzyl ester], in experiment [3], the “fold increase in inhibitory activity than compounds with unsubstituted phenyl” value is listed as 1.5–4 fold.
On to `CC(C)C[C@H](NC(=O)OCc1ccccc1)C(=O)N[C@@H](Cc1c[nH]c2ccccc12)C(=O)N[C@@H](CC(C)C)C(=O)C(=O)Nc1cccc2ccccc12` [Compound 37, ((S)-1-(((S)-3-(1H-indol-3-yl)-1-(((S)-5-methyl-1-(naphthalen-1-ylamino)-1,2-dioxohexan-3-yl)amino)-1-oxopropan-2-yl)amino)-4-methyl-1-oxopentan-2-yl) carbamic acid benzyl ester], for which, in experiment [3] (1-naphthyl vs unsubstituted phenyl head group), the “fold decrease in inhibitory potency over 29” value is recorded as 2 fold.
In the case of `CC(=O)c1cccc(NC(=O)C(=O)[C@H](CC(C)C)NC(=O)[C@H](CC(C)C)NC(=O)[C@H](CC(C)C)NC(=O)OCc2ccccc2)c1` [Compound 38, ((S)-1-(((S)-1-(((S)-1-((3-acetylphenyl)amino)-5-methyl-1,2-dioxohexan-3-yl)amino)-4-methyl-1-oxopentan-2-yl)amino)-4-methyl-1-oxopentan-2-yl) carbamic acid benzyl ester], in experiment [3], the “fold increase in inhibitory activity than compounds with unsubstituted phenyl” value is on record as 1.5–4 fold.
For `CC(C)C[C@H](NC(=O)OCc1ccccc1)C(=O)N[C@@H](CC(C)C)C(=O)N[C@@H](CC(C)C)C(=O)C(=O)Nc1ccccc1-c1ccccc1` [Compound 41, ((S)-1-(((S)-1-(((S)-1-([1,1′-biphenyl]-2-ylamino)-5-methyl-1,2-dioxohexan-3-yl)amino)-4-methyl-1-oxopentan-2-yl)amino)-4-methyl-1-oxopentan-2-yl)carbamic acid benzyl ester], in experiment [3] (phenyl in ortho position of head group phenyl), the “fold reduced inhibitory activity” value is reported as “up to 150 fold”.
In the case of `CC(=O)c1ccc(-c2ccc(C(=O)N[C@@H](CC(C)C)C(=O)N[C@@H](CC(C)C)C(=O)N[C@@H](CC(C)C)C(=O)C(=O)Nc3cccc(C(C)=O)c3)o2)cc1` [Compound 46, 5-(4-acetylphenyl)-N-((S)-1-(((S)-1-(((S)-1-((3-acetylphenyl)amino)-5-methyl-1,2-dioxohexan-3-yl)amino)-4-methyl-1-oxopentan-2-yl)amino)-4-methyl-1-oxopentan-2-yl)furan-2-carboxamide], the IC50 in the experiment on THP-1 is 94.4 ± 1.45 nM; in the experiment with SW480, 79.3 ± 1.87 nM; in the experiment on MGC-803 it was 79 ± 12.6 nM; with RPMI8226 it was 38.1 ± 1.19 nM; in the experiment with HeLa [4] it was 260 ± 4.34 nM; in the experiment on Ramos (RA 1) it was 26.13 ± 0.18 nM.
Regarding `COc1cccc(NC(=O)C(=O)[C@H](CC(C)C)NC(=O)[C@H](CC(C)C)NC(=O)[C@H](CC(C)C)NC(=O)c2ccc(-c3ccc(C(C)=O)cc3)o2)c1` [Compound 47, N-((S)-1-(((S)-1-(((S)-1-((3-methoxyphenyl)amino)-5-methyl-1,2-dioxohexan-3-yl)amino)-4-methyl-1-oxopentan-2-yl)amino)-4-methyl-1-oxopentan-2-yl)5-(4-acetylphenyl)-furan-2-carboxamide], the IC50 is 97.9 ± 2.79 nM in the experiment on THP-1; 74.5 ± 3.13 nM in the experiment with SW480; 85.4 ± 6.73 nM with MGC-803; 43.4 ± 1.04 nM in the experiment with RPMI8226; 239 ± 3.28 nM with HeLa [4]; 38.3 ± 3.04 nM in the experiment on Ramos (RA 1).
For the compound `COc1ccc(C[C@H](NC(=O)[C@H](C)NC(=O)CN2CCOCC2)C(=O)N[C@@H](Cc2ccccc2)C(=O)[C@@]2(C)CO2)cc1` [ONX-0914, reference compound], the values for the half-inhibitory concentration (IC50) in the experiment on THP-1 and in the experiment on HeLa [4] were 202 nM and 590 nM, respectively.
